# In ChEMBL document CHEMBL1157311, “Aurilides B and C, cancer cell toxins from a Papua New Guinea collection of the marine cyanobacterium Lyngbya majuscula” (2006):
# Calls of active or inactive are those of the source. The rule behind the calls is not given here.
# Tests used:
# NCI-H522 = experiment: Growth inhibition of human NCI-H522 cells; type: functional; settings: read-out: pTGI
# [1] = Growth inhibition of human OVACR3 cells; type: functional
# U-251 = experiment: Growth inhibition of human U251 cells; type: functional
# MCF7 = experiment: Growth inhibition of human MCF7 cells; type: functional
# SF-539 = experiment: Growth inhibition of human SF539 cells; type: functional
# DU-145 = experiment: Growth inhibition of human DU145 cells; type: functional
# HT-29 = experiment: Growth inhibition of human HT29 cells; type: functional
# MOLT-4 = experiment: Growth inhibition of human MOLT4 cells; type: functional
# Hs-578T = experiment: Growth inhibition of human HS578T cells; type: functional
# SK-OV-3 = experiment: Growth inhibition of human SKOV3 cells; type: functional
# SF-268 = experiment: Growth inhibition of human SF268 cells; type: functional
# T47D = experiment: Growth inhibition of human T47D cells; type: functional
# SF-295 = experiment: Growth inhibition of human SF295 cells; type: functional
# A10 = experiment: Disruption of microfilament in rat A10 cells at 2.9 uM after 24 hrs by rhodamine-phalloidin assay; type: functional, cell-based
# How it was run: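 A-10 smooth muscle cells grown on glass coverslips in BME with 10% fetal calf serum and exposed 24 h. Fixed in 3% paraformaldehyde, permeabilised with 0.2% Triton X-100, reduced with NaBH4, then stained 45 min with 100 nM TRITC-phalloidin for actin and with DAPI for DNA. Microfilament network scored by fluorescence microscopy.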
# [2] = Growth inhibition of human […] cells; type: functional
# KM12 = experiment: Growth inhibition of human KM12 cells; type: functional
# [3] = Growth inhibition of human HL60(TB) cells; type: functional, HL-60(TB)
# SW-620 = experiment: Growth inhibition of human SW620 cells; type: functional; settings: read-out: pLC50 (the source's name) (converted)
# SK-MEL-28 = experiment: Growth inhibition of human SK-MEL-28 cells; type: functional
# MDA-MB-231 = experiment: Growth inhibition of human MDA-MB-231 cells; type: functional
# SNB-75 = experiment: Growth inhibition of human SNB75 cells; type: functional
# SK-MEL-2 = experiment: Growth inhibition of human SK-MEL-2 cells; type: functional
# NCI-H460 = experiment: Growth inhibition of human NCI-H460 cells; type: functional; settings: read-out: pLC50 (the source's name) (converted)
# HCT-15 = experiment: Growth inhibition of human HCT15 cells; type: functional
# UACC-257 = experiment: Growth inhibition of human UACC257 cells; type: functional
# M14 = experiment: Growth inhibition of human M14 cells; type: functional
# 786-0 = experiment: Growth inhibition of human 786-0 cells; type: functional
# ACHN = experiment: Growth inhibition of human ACHN cells; type: functional
# SNB-19 = experiment: Growth inhibition of human SNB19 cells; type: functional
# NCI-H226 = experiment: Growth inhibition of human NCI-H226 cells; type: functional
# [4] = read-out: pLC50 (the source's name) (converted)
smiles,measurement,setting,value
CC/C=C(\C)[C@H]1OC(=O)[C@H](C)N(C)C(=O)[C@H](C(C)C)NC(=O)CN(C)C(=O)[C@H]([C@H](C)CC)N(C)C(=O)[C@H](C(C)C)NC(=O)[C@@H]([C@@H](C)CC)OC(=O)/C(C)=C/C[C@H](O)[C@@H]1C [AURILIDE B],TGI,NCI-H522,< 10 nM
same,GI50,[1],< 10 nM
same,TGI,[1]; read-out: pTGI,< 10 nM
same,GI50,U-251,< 10 nM
same,TGI,U-251; read-out: pTGI,< 10 nM
same,GI50,MCF7,< 10 nM
same,CC50,MCF7; [4],> 100000 nM
same,TGI,MCF7; read-out: pTGI (converted),19100 nM
same,GI50,SF-539,< 10 nM
same,CC50,SF-539; [4],< 10 nM
same,TGI,SF-539; read-out: pTGI,< 10 nM
same,GI50,DU-145,< 10 nM
same,CC50,DU-145; [4],< 10 nM
same,TGI,DU-145; read-out: pTGI,< 10 nM
same,GI50,HT-29,< 10 nM
same,CC50,HT-29; [4],> 100000 nM
same,TGI,HT-29; read-out: pTGI,> 100000 nM
same,GI50,MOLT-4,< 10 nM
same,CC50,MOLT-4; [4],< 10 nM
same,TGI,MOLT-4; read-out: pTGI,< 10 nM
same,CC50,Hs-578T; [4],> 100000 nM
same,TGI,Hs-578T; read-out: pTGI (converted),708 nM
same,GI50,SK-OV-3,< 10 nM
same,CC50,SK-OV-3; [4],38900 nM
same,GI50,SF-268,< 10 nM
same,CC50,SF-268; [4],794 nM
same,GI50,T47D,< 10 nM
same,CC50,T47D; [4],> 100000 nM
same,GI50,SF-295,< 10 nM
same,CC50,SF-295; [4],> 100000 nM
same,TGI,SF-295; read-out: pTGI,< 10 nM
same,Activity,A10,Active
same,GI50,[2],< 10 nM
same,TGI,[2]; read-out: pTGI,< 10 nM
same,GI50,KM12,< 10 nM
same,CC50,KM12; [4],> 100000 nM
same,TGI,KM12; read-out: pTGI,> 100000 nM
same,GI50,[3]; HL-60,< 10 nM
same,CC50,"[3]; HL-60, read-out: pLC50 (the source's name) (converted)",< 10 nM
same,TGI,"[3]; HL-60, read-out: pTGI",< 10 nM
same,CC50,SW-620,> 100000 nM
same,GI50,SK-MEL-28,< 10 nM
same,CC50,SK-MEL-28; [4],> 100000 nM
same,TGI,SK-MEL-28; read-out: pTGI,< 10 nM
same,GI50,MDA-MB-231,< 10 nM
same,TGI,MDA-MB-231; read-out: pTGI,< 10 nM
same,CC50,SNB-75; [4],83200 nM
same,TGI,SNB-75; read-out: pTGI,< 10 nM
same,GI50,SK-MEL-2,< 10 nM
same,CC50,SK-MEL-2; [4],> 100000 nM
same,TGI,SK-MEL-2; read-out: pTGI,< 10 nM
same,CC50,NCI-H460,77600 nM
same,GI50,HCT-15,< 10 nM
same,CC50,HCT-15; [4],> 100000 nM
same,TGI,HCT-15; read-out: pTGI (converted),170 nM
same,GI50,UACC-257,< 10 nM
same,CC50,UACC-257; [4],< 10 nM
same,TGI,UACC-257; read-out: pTGI,< 10 nM
same,GI50,M14,< 10 nM
same,CC50,M14; [4],< 10 nM
same,TGI,M14; read-out: pTGI,< 10 nM
same,GI50,786-0,< 10 nM
same,CC50,786-0; [4],< 10 nM
same,TGI,786-0; read-out: pTGI,< 10 nM
same,GI50,ACHN,< 10 nM
same,CC50,ACHN; [4],> 100000 nM
same,GI50,SNB-19,< 10 nM
same,CC50,SNB-19; [4],> 100000 nM
same,TGI,SNB-19; read-out: pTGI (converted),19.9 nM
same,GI50,NCI-H226,< 10 nM
same,CC50,NCI-H226; [4],< 10 nM
same,TGI,NCI-H226; read-out: pTGI,< 10 nM
